Measured values taken from ChEMBL document CHEMBL5724801, “EUbOPEN Chemogenomics Library - Multiplex” (2024).
Several values for one entry are separate records, joined by “and”; a condition that tells them apart may be missing. Equal values may be shown once.

Test system: Fibroblast
Experiment: Multiplex assay against human fibroblast
Format: toxicity, cell-based
Method in brief: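 Values for tubulin, mitochondrial-mass and membrane-permeability phenotypes are per cents of cells with healthy nuclei. These cells were identified by CellPathfinder machine-learning gating of live cells that had been stained at seeding with Hoechst33342, BioTracker Green Microtubule Cytoskeleton Dye, MitoTracker Red and Annexin V Alexa Fluor 680 and imaged on a CQ1 microscope at 37°C and 5% CO2 after compound addition. The gating first set Hoechst high-intensity objects apart from normal cells, then split normal cells into healthy, pyknosed or fragmented nuclei, and pyknosed cells into mitotic or apoptotic.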

[1] = 12 h, 1 µM, compound concentration 1 uM
[2] = 12 h, 10 µM, compound concentration 10 uM
[3] = 24 h, 1 µM, compound concentration 1 uM
[4] = 24 h, 10 µM, compound concentration 10 uM
[5] = 48 h, 1 µM, compound concentration 1 uM
[6] = 48 h, 10 µM, compound concentration 10 uM

In the case of `O=C(CCCc1ccccc1)Nc1nc2ccccc2c(=O)s1`, the “Population Apoptotic (%)” value [1] was 58% and 34%, the “Population Fragmented Nuclei (%)” value [1] was 9% and 19% and the “Population Healthy Nuclei (%)” value [1] was 66% and 49%. The “Population Hoechst High Intensity Objects (%)” value [1] was 2% and 3%, the “Population Membrane Permeable-Phenotype (%)” value [1] was 0% and 9% and the “Population Mitochondria Different-Phenotype (%)” value [1] was 4% and 7%. The “Population Mitotic Cells (%)” value [1] was 41% and 65%, the “Population Normal (%)” value [1] was 97% and 96% and the “Population Pyknosed Nuclei (%)” value [1] was 23% and 31%. The “Population Tubulin-Different-Phenotype (%)” value [1] was 34% and 35%, the “Total Cell Count” value [1] was 127 and 135 and the “Population Apoptotic (%)” value [2] was 51% and 31%. For the same molecule, the “Population Fragmented Nuclei (%)” value [2] was 21% and 26%, the “Population Healthy Nuclei (%)” value [2] was 58% and 38% and the “Population Hoechst High Intensity Objects (%)” value [2] was 2% and 12%. For the same molecule, the “Population Mitotic Cells (%)” value [2] was 48% and 68%, the “Population Normal (%)” value [2] was 97% and 87% and the “Population Pyknosed Nuclei (%)” value [2] was 20% and 35%. For the same molecule, the “Population Tubulin-Different-Phenotype (%)” value [2] was 28% and 48%, the “Total Cell Count” value [2] was 147 and 133 and the “Population Apoptotic (%)” value [3] was 50% and 42%. For the same molecule, the “Population Fragmented Nuclei (%)” value [3] was 13% and 21%, the “Population Healthy Nuclei (%)” value [3] was 68% and 51% and the “Population Hoechst High Intensity Objects (%)” value [3] was 2% and 5%. For the same molecule, the “Population Membrane Permeable-Phenotype (%)” value [3] was 0% and 4%, the “Population Mitochondria Different-Phenotype (%)” value [3] was 5% and 4% and the “Population Mitotic Cells (%)” value [3] was 50% and 57%. For the same molecule, the “Population Normal (%)” value [3] was 97% and 94%, the “Population Pyknosed Nuclei (%)” value [3] was 18% and 26% and the “Population Tubulin-Different-Phenotype (%)” value [3] was 20% and 35%. The “Total Cell Count” value [3] was 147 and 131, the “Population Apoptotic (%)” value [4] was 46% and 53% and the “Population Fragmented Nuclei (%)” value [4] was 19% and 34%. For the same molecule, the “Population Healthy Nuclei (%)” value [4] was 60% and 39%, the “Population Hoechst High Intensity Objects (%)” value [4] was 5% and the “Population Membrane Permeable-Phenotype (%)” value [4] was 0% and 18%. For the same molecule, the “Population Mitotic Cells (%)” value [4] was 53% and 46%, the “Population Normal (%)” value [4] was 94% and the “Population Pyknosed Nuclei (%)” value [4] was 20% and 25%. The “Total Cell Count” value [4] was 135 and 134, the “Population Apoptotic (%)” value [5] was 59% and 42% and the “Population Fragmented Nuclei (%)” value [5] was 13% and 26%. For the same molecule, the “Population Healthy Nuclei (%)” value [5] was 66% and 58%, the “Population Hoechst High Intensity Objects (%)” value [5] was 5% and 2% and the “Population Membrane Permeable-Phenotype (%)” value [5] was 1% and 4%. The “Population Mitochondria Different-Phenotype (%)” value [5] was 1% and 6%, the “Population Mitotic Cells (%)” value [5] was 40% and 57% and the “Population Normal (%)” value [5] was 94% and 97%. For the same molecule, the “Population Pyknosed Nuclei (%)” value [5] was 19% and 15%, the “Population Tubulin-Different-Phenotype (%)” value [5] was 32% and 50% and the “Total Cell Count” value [5] was 146 and 127. The “Population Apoptotic (%)” value [6] was 58% and 77%, the “Population Fragmented Nuclei (%)” value [6] was 19% and 40% and the “Population Healthy Nuclei (%)” value [6] was 58% and 43%. The “Population Hoechst High Intensity Objects (%)” value [6] was 2% and 5%, the “Population Membrane Permeable-Phenotype (%)” value [6] was 1% and 10% and the “Population Mitotic Cells (%)” value [6] was 41% and 22%. For the same molecule, the “Population Normal (%)” value [6] was 97% and 94%, the “Population Pyknosed Nuclei (%)” value [6] was 22% and 16% and the “Population Tubulin-Different-Phenotype (%)” value [6] was 26% and 73%. The “Total Cell Count” value [6] was 143 and 119.

With `Cc1noc(-c2ccc(-c3ccc(CC(=O)O)cc3)cc2)c1NC(=O)O[C@H](C)c1ccccc1Cl` the “Population Apoptotic (%)” value [1] was 22% and 58%, the “Population Fragmented Nuclei (%)” value [1] was 14% and 21% and the “Population Healthy Nuclei (%)” value [1] was 77% and 60%. The “Population Hoechst High Intensity Objects (%)” value [1] was 0% and 5%, the “Population Membrane Permeable-Phenotype (%)” value [1] was 0% and 5% and the “Population Mitochondria Different-Phenotype (%)” value [1] was 1% and 2%. The “Population Mitotic Cells (%)” value [1] was 77% and 41%, the “Population Normal (%)” value [1] was 100% and 95% and the “Population Pyknosed Nuclei (%)” value [1] was 8% and 18%. For the same molecule, the “Population Tubulin-Different-Phenotype (%)” value [1] was 10% and 26%, the “Total Cell Count” value [1] was 106 and 140 and the “Population Apoptotic (%)” value [2] was 40% and 29%. For the same molecule, the “Population Fragmented Nuclei (%)” value [2] was 20% and 17%, the “Population Healthy Nuclei (%)” value [2] was 62% and 45% and the “Population Hoechst High Intensity Objects (%)” value [2] was 1% and 6%. The “Population Membrane Permeable-Phenotype (%)” value [2] was 1% and 2%, the “Population Mitochondria Different-Phenotype (%)” value [2] was 6% and 10% and the “Population Mitotic Cells (%)” value [2] was 60% and 70%. For the same molecule, the “Population Normal (%)” value [2] was 98% and 93%, the “Population Pyknosed Nuclei (%)” value [2] was 17% and 36% and the “Population Tubulin-Different-Phenotype (%)” value [2] was 31% and 57%. For the same molecule, the “Total Cell Count” value [2] was 119 and 90, the “Population Apoptotic (%)” value [3] was 20% and 52% and the “Population Fragmented Nuclei (%)” value [3] was 16% and 30%. For the same molecule, the “Population Healthy Nuclei (%)” value [3] was 78% and 57%, the “Population Hoechst High Intensity Objects (%)” value [3] was 0% and 2% and the “Population Membrane Permeable-Phenotype (%)” value [3] was 0% and 1%. The “Population Mitochondria Different-Phenotype (%)” value [3] was 1% and 7%, the “Population Mitotic Cells (%)” value [3] was 80% and 47% and the “Population Normal (%)” value [3] was 100% and 97%. For the same molecule, the “Population Pyknosed Nuclei (%)” value [3] was 4% and 12%, the “Population Tubulin-Different-Phenotype (%)” value [3] was 10% and 28% and the “Total Cell Count” value [3] was 102 and 161. For the same molecule, the “Population Apoptotic (%)” value [4] was 50% and 32%, the “Population Fragmented Nuclei (%)” value [4] was 20% and 26% and the “Population Healthy Nuclei (%)” value [4] was 68% and 41%. The “Population Hoechst High Intensity Objects (%)” value [4] was 1%, the “Population Membrane Permeable-Phenotype (%)” value [4] was 0% and the “Population Mitochondria Different-Phenotype (%)” value [4] was 7% and 10%. For the same molecule, the “Population Mitotic Cells (%)” value [4] was 50% and 67%, the “Population Normal (%)” value [4] was 98% and the “Population Pyknosed Nuclei (%)” value [4] was 11% and 31%. The “Population Tubulin-Different-Phenotype (%)” value [4] was 29% and 65%, the “Total Cell Count” value [4] was 122 and 98 and the “Population Apoptotic (%)” value [5] was 44% and 60%. For the same molecule, the “Population Fragmented Nuclei (%)” value [5] was 18% and 35%, the “Population Healthy Nuclei (%)” value [5] was 73% and 55% and the “Population Hoechst High Intensity Objects (%)” value [5] was 1% and 2%. The “Population Membrane Permeable-Phenotype (%)” value [5] was 1% and 5%, the “Population Mitochondria Different-Phenotype (%)” value [5] was 1% and 3% and the “Population Mitotic Cells (%)” value [5] was 55% and 40%. The “Population Normal (%)” value [5] was 98% and 97%, the “Population Pyknosed Nuclei (%)” value [5] was 8% and the “Population Tubulin-Different-Phenotype (%)” value [5] was 16% and 25%. The “Total Cell Count” value [5] was 112 and 171, the “Population Apoptotic (%)” value [6] was 23% and 39% and the “Population Fragmented Nuclei (%)” value [6] was 30% and 40%. For the same molecule, the “Population Healthy Nuclei (%)” value [6] was 55% and 37%, the “Population Hoechst High Intensity Objects (%)” value [6] was 4% and 2% and the “Population Membrane Permeable-Phenotype (%)” value [6] was 2% and 0%. For the same molecule, the “Population Mitochondria Different-Phenotype (%)” value [6] was 4% and 10%, the “Population Mitotic Cells (%)” value [6] was 76% and 60% and the “Population Normal (%)” value [6] was 95% and 97%. The “Population Pyknosed Nuclei (%)” value [6] was 13% and 22%, the “Population Tubulin-Different-Phenotype (%)” value [6] was 35% and 69% and the “Total Cell Count” value [6] was 133 and 107.
